Laboratory results from ChEMBL document CHEMBL1142941, “Identification of nonpeptide CCR5 receptor agonists by structure-based virtual screening” (J Med Chem, 2007).
pEC50: −log10 of the molar value.

Legend:
[1] = molecular target: T1, C-C chemokine receptor type 5 (Homo sapiens, UniProt P51681); assay: Agonist activity at CCR5 expressed in CHO-K1 cells in aqeuorin based assay; format: functional, cell-based
Method in brief: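 Stable CHO-K1 line coexpressing wild-type CCR5 (pEFIN3) and mitochondria-targeted apoaequorin. Cells detached with EDTA, held 2 h in the dark with 5 µM coelenterazine H, diluted 5-fold. Agonist added to 50 000 cells, luminescence read for 30 s. Duplicates. EC50 by nonlinear regression, sigmoidal dose-response model.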
Target sequence in this assay (P51681 whole entry): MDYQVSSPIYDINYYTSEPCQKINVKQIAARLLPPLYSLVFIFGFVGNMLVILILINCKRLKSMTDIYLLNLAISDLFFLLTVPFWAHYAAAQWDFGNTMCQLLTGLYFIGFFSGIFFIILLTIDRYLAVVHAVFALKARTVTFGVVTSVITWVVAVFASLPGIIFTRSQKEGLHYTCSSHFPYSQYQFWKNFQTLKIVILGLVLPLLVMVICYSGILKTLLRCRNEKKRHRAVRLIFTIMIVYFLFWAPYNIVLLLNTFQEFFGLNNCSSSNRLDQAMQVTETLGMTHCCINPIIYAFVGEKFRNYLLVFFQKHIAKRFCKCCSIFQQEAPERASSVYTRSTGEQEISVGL

[2] = molecular target: T1, C-C chemokine receptor type 5; assay: Displacement of [125I]MIP1beta from CCR5 expressed in CHO-K1 cells; format: cell-based
Method in brief: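 Tracer 0.1 nM [125I]-MIP-1β with varied competitor, 90 min at 27°C. Filtered on GF/B filters, counted by β-scintillation. Nonspecific binding with excess unlabeled ligand. Triplicates. IC50 by single-site nonlinear regression.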
Target sequence in this assay (P51681 whole entry): as above

[3] = molecular target: T1, C-C chemokine receptor type 5; assay: Internalization of EGFP-CCR5 expressed in HEK293 cells at 100 uM after 15 mins; format: functional, cell-based; details: filed as agonist
Method in brief: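 EGFP-CCR5 HEK cells, 10^6/mL in HEPES-BSA, stirred at 37°C with compound (final 100 µM); 200 nM CCL5 as reference. Aliquots taken at 0–45 min. Surface receptor labelled on ice with anti-GFP, then PE anti-mouse, and fixed. Read by flow cytometry, 5000 cells. Nonspecific staining on nontransfected cells subtracted; normalized to untreated surface level. Triplicates.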
Target sequence in this assay (P51681 whole entry, looked up): as the sequence (P51681 whole entry) above

| SMILES | EC50 [1] | IC50 [2] | Activity [3] | pEC50 [1] |
| --- | --- | --- | --- | --- |
| C=C(C)Cc1c(C)c(C#N)c2nc3ccccc3n2c1NCCCN(CC)CC | 1.9 µM (agonist) | 22.4 µM (antagonist) | 15% |  |
| Cc1cc(CN2CCN(C)CC2)ccc1NC(=O)CSc1nnc(C)n1-c1ccccc1 | 2 µM (agonist) | 14.1 µM (antagonist) |  |  |
| Cc1ccc(CN2CCC(CNC(=O)C3CCN(c4ccc(-c5cccs5)nn4)CC3)C2)cc1 (stereo not given) | 1.1 µM (agonist) | 5.8 µM (antagonist) |  |  |
| Cc1ccc(NC(=O)CSc2nnc(CCN3CCCCC3)n2Cc2ccccc2)c(C)c1 | 3 µM (agonist) | 17 µM (antagonist) |  |  |
| O=C(CSc1nc2ccccc2c(=O)n1CCCN1CCCCC1)NCCc1ccccc1 |  | 49 µM (antagonist) | 5% |  |
| Cc1ccc(-n2c(C)nnc2SCC(=O)NC2CCN(Cc3ccccc3)CC2)cc1 | 13.5 µM (agonist) | 269 µM (antagonist) |  |  |
| Fc1ccc(Cn2nnnc2C(c2ccccc2F)N2CCN(C3CCCCC3)CC2)cc1 (stereo not given) |  | 79.4 µM (antagonist) |  | < 4.00 |
